From ChEMBL document CHEMBL4152256, “Structure-activity relationship of new antimalarial 1-aryl-3-susbtituted propanol derivatives: Synthesis, preliminary toxicity profiling, parasite life cycle stage studies, target exploration, and targeted delivery” (Eur J Med Chem, 2018)

Columns and labels:
Plasmodium falciparum [1] = experiment: Antiplasmodial activity against multidrug-resistant Plasmodium falciparum FCR-3 by [3H]-hypoxanthine incorporation assay; assay type: functional, organism-based, FCR-3/Gambia; settings: Plasmodium falciparum, FCR-3/Gambia
Summary of the method: (§1)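 Blood-stage P. falciparum 3D7 and FCR-3 were tested by a modified [3H]-hypoxanthine incorporation assay. Chloroquine was the reference in all runs.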

Plasmodium falciparum [2] = experiment: Antiplasmodial activity against chloroquine-sensitive Plasmodium falciparum 3D7 by [3H]-hypoxanthine incorporation assay; assay type: functional, organism-based; settings: Plasmodium falciparum, 3D7; summary of the method: as §1
[3] = Cytotoxicity against human HepG2A16 cells by MTT assay; assay type: cell-based; settings: HepG2A16 cells
Summary of the method: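 MTT viability assay on HepG2-A16 cells, giving CC50 values.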

[4] = Selectivity index, ratio of CC50 for human HepG2A16 cells by MTT assay to IC50 for multidrug-resistant Plasmodium falciparum FCR-3; assay type: toxicity; settings: HepG2A16 cells, read-out: Ratio CC50/IC50
Summary of the method: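 HepG2-A16 human hepatoma cells were tested by MTT viability assay to give CC50. Blood-stage activity was measured against the multidrug-resistant P. falciparum FCR-3 strain by [3H]-hypoxanthine incorporation to give IC50. SI = CC50 HepG2 / FCR-3 IC50.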

[5] = Genotoxicity in Salmonella typhimurium TA1535 harboring pSK1002 assessed as survival at 0.004 mg/ml in absence of Sprague-Dawley rat liver S9 fraction after by SOS/umu assay relative to control; assay type: toxicity, organism-based; settings: salmonella enterica subsp. enterica serovar typhimurium, read-out: Survival
[6] = Genotoxicity in Salmonella typhimurium TA1535 harboring pSK1002 assessed as umu gene induction at 0.004 mg/ml in absence of Sprague-Dawley rat liver S9 fraction after by SOS/umu assay relative to control; assay type: toxicity, organism-based; settings: salmonella enterica subsp. enterica serovar typhimurium, read-out: FC
[7] = Genotoxicity in Salmonella typhimurium TA1535 harboring pSK1002 assessed as survival at 0.004 mg/ml in presence of Sprague-Dawley rat liver S9 fraction after by SOS/umu assay relative to control; assay type: toxicity, organism-based; settings: salmonella enterica subsp. enterica serovar typhimurium, read-out: Survival
[8] = Genotoxicity in Salmonella typhimurium TA1535 harboring pSK1002 assessed as umu gene induction at 0.004 mg/ml in presence of Sprague-Dawley rat liver S9 fraction after by SOS/umu assay relative to control; assay type: toxicity, organism-based; settings: salmonella enterica subsp. enterica serovar typhimurium, read-out: FC
[9] = Genotoxicity in Salmonella typhimurium TA1535 harboring pSK1002 assessed as survival at 0.002 mg/ml in absence of Sprague-Dawley rat liver S9 fraction after by SOS/umu assay relative to control; assay type: toxicity, organism-based; settings: salmonella enterica subsp. enterica serovar typhimurium, read-out: Survival
[10] = Genotoxicity in Salmonella typhimurium TA1535 harboring pSK1002 assessed as umu gene induction at 0.002 mg/ml in absence of Sprague-Dawley rat liver S9 fraction after by SOS/umu assay relative to control; assay type: toxicity, organism-based; settings: salmonella enterica subsp. enterica serovar typhimurium, read-out: FC
[11] = Genotoxicity in Salmonella typhimurium TA1535 harboring pSK1002 assessed as survival at 0.002 mg/ml in presence of Sprague-Dawley rat liver S9 fraction after by SOS/umu assay relative to control; assay type: toxicity, organism-based; settings: salmonella enterica subsp. enterica serovar typhimurium, read-out: Survival
[12] = Genotoxicity in Salmonella typhimurium TA1535 harboring pSK1002 assessed as umu gene induction at 0.002 mg/ml in presence of Sprague-Dawley rat liver S9 fraction after by SOS/umu assay relative to control; assay type: toxicity, organism-based; settings: salmonella enterica subsp. enterica serovar typhimurium, read-out: FC
[13] = Genotoxicity in Salmonella typhimurium TA1535 harboring pSK1002 assessed as survival at 0.001 mg/ml in absence of Sprague-Dawley rat liver S9 fraction after by SOS/umu assay relative to control; assay type: toxicity, organism-based; settings: salmonella enterica subsp. enterica serovar typhimurium, read-out: Survival
[14] = Genotoxicity in Salmonella typhimurium TA1535 harboring pSK1002 assessed as umu gene induction at 0.001 mg/ml in absence of Sprague-Dawley rat liver S9 fraction after by SOS/umu assay relative to control; assay type: toxicity, organism-based; settings: salmonella enterica subsp. enterica serovar typhimurium, read-out: FC
[15] = Genotoxicity in Salmonella typhimurium TA1535 harboring pSK1002 assessed as survival at 0.001 mg/ml in presence of Sprague-Dawley rat liver S9 fraction after by SOS/umu assay relative to control; assay type: toxicity, organism-based; settings: salmonella enterica subsp. enterica serovar typhimurium, read-out: Survival
[16] = Genotoxicity in Salmonella typhimurium TA1535 harboring pSK1002 assessed as umu gene induction at 0.001 mg/ml in presence of Sprague-Dawley rat liver S9 fraction after by SOS/umu assay relative to control; assay type: toxicity, organism-based; settings: salmonella enterica subsp. enterica serovar typhimurium, read-out: FC
[17] = Genotoxicity in Salmonella typhimurium TA1535 harboring pSK1002 assessed as survival at 0.0005 mg/ml in absence of Sprague-Dawley rat liver S9 fraction after by SOS/umu assay relative to control; assay type: toxicity, organism-based; settings: salmonella enterica subsp. enterica serovar typhimurium, read-out: Survival
[18] = Genotoxicity in Salmonella typhimurium TA1535 harboring pSK1002 assessed as umu gene induction at 0.0005 mg/ml in absence of Sprague-Dawley rat liver S9 fraction after by SOS/umu assay relative to control; assay type: toxicity, organism-based; settings: salmonella enterica subsp. enterica serovar typhimurium, read-out: FC
[19] = Genotoxicity in Salmonella typhimurium TA1535 harboring pSK1002 assessed as survival at 0.0005 mg/ml in presence of Sprague-Dawley rat liver S9 fraction after by SOS/umu assay relative to control; assay type: toxicity, organism-based; settings: salmonella enterica subsp. enterica serovar typhimurium, read-out: Survival
[20] = Genotoxicity in Salmonella typhimurium TA1535 harboring pSK1002 assessed as umu gene induction at 0.0005 mg/ml in presence of Sprague-Dawley rat liver S9 fraction after by SOS/umu assay relative to control; assay type: toxicity, organism-based; settings: salmonella enterica subsp. enterica serovar typhimurium, read-out: FC
[21] = Genotoxicity in Salmonella typhimurium TA1535 harboring pSK1002 assessed as survival at 0.0002 mg/ml in absence of Sprague-Dawley rat liver S9 fraction after by SOS/umu assay relative to control; assay type: toxicity, organism-based; settings: salmonella enterica subsp. enterica serovar typhimurium, read-out: Survival
[22] = Genotoxicity in Salmonella typhimurium TA1535 harboring pSK1002 assessed as umu gene induction at 0.0002 mg/ml in absence of Sprague-Dawley rat liver S9 fraction after by SOS/umu assay relative to control; assay type: toxicity, organism-based; settings: salmonella enterica subsp. enterica serovar typhimurium, read-out: FC
[23] = Genotoxicity in Salmonella typhimurium TA1535 harboring pSK1002 assessed as survival at 0.0002 mg/ml in presence of Sprague-Dawley rat liver S9 fraction after by SOS/umu assay relative to control; assay type: toxicity, organism-based; settings: salmonella enterica subsp. enterica serovar typhimurium, read-out: Survival
[24] = Genotoxicity in Salmonella typhimurium TA1535 harboring pSK1002 assessed as umu gene induction at 0.0002 mg/ml in presence of Sprague-Dawley rat liver S9 fraction after by SOS/umu assay relative to control; assay type: toxicity, organism-based; settings: salmonella enterica subsp. enterica serovar typhimurium, read-out: FC
[25] = Solubility of the compound in DSPC:cholesterol:DSPE-PEG2000-Mal:DOPE-Rho lipid mixture at 250 uM; assay type: physicochemical
Summary of the method: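 Compound added at 250 µM drug to the initial liposome lipid mixture (10 mM total lipid); precipitation and UV-visible absorbance above 300 nm assessed after encapsulation, removal of unencapsulated material and extraction with 1% w/v SDS in RPMI-A.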

[26] = Genotoxicity in Salmonella typhimurium TA1535 harboring pSK1002 assessed as survival at 0.016 mg/ml in absence of Sprague-Dawley rat liver S9 fraction after by SOS/umu assay relative to control; assay type: toxicity, organism-based; settings: salmonella enterica subsp. enterica serovar typhimurium, read-out: Survival
[27] = Genotoxicity in Salmonella typhimurium TA1535 harboring pSK1002 assessed as umu gene induction at 0.016 mg/ml in absence of Sprague-Dawley rat liver S9 fraction after by SOS/umu assay relative to control; assay type: toxicity, organism-based; settings: salmonella enterica subsp. enterica serovar typhimurium, read-out: FC
[28] = Genotoxicity in Salmonella typhimurium TA1535 harboring pSK1002 assessed as survival at 0.016 mg/ml in presence of Sprague-Dawley rat liver S9 fraction after by SOS/umu assay relative to control; assay type: toxicity, organism-based; settings: salmonella enterica subsp. enterica serovar typhimurium, read-out: Survival
[29] = Genotoxicity in Salmonella typhimurium TA1535 harboring pSK1002 assessed as umu gene induction at 0.016 mg/ml in presence of Sprague-Dawley rat liver S9 fraction after by SOS/umu assay relative to control; assay type: toxicity, organism-based; settings: salmonella enterica subsp. enterica serovar typhimurium, read-out: FC
[30] = Genotoxicity in Salmonella typhimurium TA1535 harboring pSK1002 assessed as survival at 0.008 mg/ml in absence of Sprague-Dawley rat liver S9 fraction after by SOS/umu assay relative to control; assay type: toxicity, organism-based; settings: salmonella enterica subsp. enterica serovar typhimurium, read-out: Survival
[31] = Genotoxicity in Salmonella typhimurium TA1535 harboring pSK1002 assessed as umu gene induction at 0.008 mg/ml in absence of Sprague-Dawley rat liver S9 fraction after by SOS/umu assay relative to control; assay type: toxicity, organism-based; settings: salmonella enterica subsp. enterica serovar typhimurium, read-out: FC
[32] = Genotoxicity in Salmonella typhimurium TA1535 harboring pSK1002 assessed as survival at 0.008 mg/ml in presence of Sprague-Dawley rat liver S9 fraction after by SOS/umu assay relative to control; assay type: toxicity, organism-based; settings: salmonella enterica subsp. enterica serovar typhimurium, read-out: Survival
[33] = Genotoxicity in Salmonella typhimurium TA1535 harboring pSK1002 assessed as umu gene induction at 0.008 mg/ml in presence of Sprague-Dawley rat liver S9 fraction after by SOS/umu assay relative to control; assay type: toxicity, organism-based; settings: salmonella enterica subsp. enterica serovar typhimurium, read-out: FC

SMILES	IC50 (Plasmodium falciparum [1]) [µM]	IC50 (Plasmodium falciparum [2]) [µM]	CC50 [3] [µM]	selectivity ratio [4]	viability at 0.004 mg/ml [5] [%]	fold induction at 0.004 mg/ml [6]	viability at 0.004 mg/ml [7] [%]	fold induction at 0.004 mg/ml [8]	viability at 0.002 mg/ml [9] [%]	fold induction at 0.002 mg/ml [10]	viability at 0.002 mg/ml [11] [%]	fold induction at 0.002 mg/ml [12]	viability at 0.001 mg/ml [13] [%]	fold induction at 0.001 mg/ml [14]	viability at 0.001 mg/ml [15] [%]	fold induction at 0.001 mg/ml [16]	viability at 0.0005 mg/ml [17] [%]	fold induction at 0.0005 mg/ml [18]	viability at 0.0005 mg/ml [19] [%]	fold induction at 0.0005 mg/ml [20]	further results
OC(CCN1CCN(C(c2ccccc2)c2ccccc2)CC1)c1ccc(F)c(Cl)c1 (stereo unspecified)	1.39	5.11	269	194	119	0.8	87.7	1.2	103	1	73.1	1.1	105	1	91.4	0.5	117	0.9	97.7	0.9	viability at 0.0002 mg/ml [21]: 110%; fold induction at 0.0002 mg/ml [22]: 0.8; viability at 0.0002 mg/ml [23]: 92.3%; fold induction at 0.0002 mg/ml [24]: 1; solubility [25]: Insoluble
OC(CCN1CCN(C(c2ccccc2)c2ccccc2)CC1)c1ccc(Cl)cc1 (stereo unspecified)	3.93	24.9	462	118	102	1	89.5	1	108	1	88.9	0.7	106	1.1	96.7	0.6	110	0.9	94.3	0.6	viability at 0.016 mg/ml [26]: 112%; fold induction at 0.016 mg/ml [27]: 0.9; viability at 0.016 mg/ml [28]: 86.6%; fold induction at 0.016 mg/ml [29]: 1.1; viability at 0.008 mg/ml [30]: 125%; fold induction at 0.008 mg/ml [31]: 0.9; viability at 0.008 mg/ml [32]: 98.8%; fold induction at 0.008 mg/ml [33]: 0.9; viability at 0.0002 mg/ml [21]: 105%; fold induction at 0.0002 mg/ml [22]: 1; viability at 0.0002 mg/ml [23]: 96.4%; fold induction at 0.0002 mg/ml [24]: 1; solubility [25]: Insoluble
OC(CCN1CCN(C(c2ccccc2)c2ccccc2)CC1)c1ccc(Br)cc1 (stereo unspecified)	3.09	52.2	351	114	114	1	87.2	1	105	1.1	85.9	0.8	98.3	1	84.1	0.7	108	0.8	104	0.5	viability at 0.016 mg/ml [26]: 121%; fold induction at 0.016 mg/ml [27]: 0.8; viability at 0.016 mg/ml [28]: 87.8%; fold induction at 0.016 mg/ml [29]: 1; viability at 0.008 mg/ml [30]: 116%; fold induction at 0.008 mg/ml [31]: 1.1; viability at 0.008 mg/ml [32]: 98.1%; fold induction at 0.008 mg/ml [33]: 0.9; viability at 0.0002 mg/ml [21]: 107%; fold induction at 0.0002 mg/ml [22]: 0.8; viability at 0.0002 mg/ml [23]: 96.7%; fold induction at 0.0002 mg/ml [24]: 1; solubility [25]: Insoluble
